Data published in ChEMBL document CHEMBL5058577, “EUbOPEN Chemogenomics Library 2 (Multiplex)” (2022).

Test system: HEK-293T
Assay: Multiplex assay against HEK293T
Format: toxicity, cell-based
Details: human
Outline: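 Cells stained live at seeding with Hoechst33342, BioTracker Green Microtubule Cytoskeleton Dye, MitoTracker Red and Annexin V Alexa Fluor 680 were imaged on a CQ1 microscope at 37°C and 5% CO2 after compound addition. Their classification by CellPathfinder machine-learning gating ran from Hoechst high-intensity objects versus normal cells, to healthy, pyknosed or fragmented nuclei among normal cells, to mitotic or apoptotic among pyknosed cells. Tubulin, mitochondrial-mass and membrane-permeability phenotypes are per cents of healthy-nucleus cells.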

[1] = 12 h, 1 µM, compound concentration 1 uM, replicate 1
[2] = 12 h, 1 µM, compound concentration 1 uM, replicate 2
[3] = 12 h, 10 µM, compound concentration 10 uM, replicate 1
[4] = 12 h, 10 µM, compound concentration 10 uM, replicate 2
[5] = 24 h, 1 µM, compound concentration 1 uM, replicate 1
[6] = 24 h, 1 µM, compound concentration 1 uM, replicate 2
[7] = 24 h, 10 µM, compound concentration 10 uM, replicate 1
[8] = 24 h, 10 µM, compound concentration 10 uM, replicate 2
[9] = 48 h, 1 µM, compound concentration 1 uM, replicate 1
[10] = 48 h, 1 µM, compound concentration 1 uM, replicate 2
[11] = 48 h, 10 µM, compound concentration 10 uM, replicate 1
[12] = 48 h, 10 µM, compound concentration 10 uM, replicate 2

In the case of `Cc1sc2c(c1C)C(c1ccc(Cl)cc1)=N[C@H](CC(=O)OC(C)(C)C)c1nnc(C)n1-2`, the “Population Apoptotic (%)” value [1] is reported as 40%, the “Population Fragmented Nuclei (%)” value [1] is reported as 8% and the “Population Healthy Nuclei (%)” value [1] is reported as 80%. The “Population Hoechst High Intensity Objects (%)” value [1] was 8%, the “Population Membrane Permeable-Phenotype (%)” value [1] was 0% and the “Population Mitochondria Different-Phenotype (%)” value [1] was 49%. The “Population Mitotic Cells (%)” value [1] was 60%, the “Population Normal (%)” value [1] was 91% and the “Population Pyknosed Nuclei (%)” value [1] was 10%. For the same molecule, the “Population Tubulin-Different-Phenotype (%)” value [1] was 32%, the “Total Cell Count” value [1] was 478 and the “Population Apoptotic (%)” value [2] was 44%. The “Population Fragmented Nuclei (%)” value [2] was 6%, the “Population Healthy Nuclei (%)” value [2] was 76% and the “Population Hoechst High Intensity Objects (%)” value [2] was 9%. For the same molecule, the “Population Mitochondria Different-Phenotype (%)” value [2] was 65%, the “Population Mitotic Cells (%)” value [2] was 55% and the “Population Normal (%)” value [2] was 90%. For the same molecule, the “Population Pyknosed Nuclei (%)” value [2] was 17%, the “Population Tubulin-Different-Phenotype (%)” value [2] was 26% and the “Total Cell Count” value [2] was 333. The “Population Apoptotic (%)” value [3] was 41%, the “Population Fragmented Nuclei (%)” value [3] was 7% and the “Population Healthy Nuclei (%)” value [3] was 76%. The “Population Hoechst High Intensity Objects (%)” value [3] was 7%, the “Population Membrane Permeable-Phenotype (%)” value [3] was 0% and the “Population Mitochondria Different-Phenotype (%)” value [3] was 74%. The “Population Mitotic Cells (%)” value [3] was 58%, the “Population Normal (%)” value [3] was 92% and the “Population Pyknosed Nuclei (%)” value [3] was 15%. The “Population Tubulin-Different-Phenotype (%)” value [3] was 67%, the “Total Cell Count” value [3] was 395 and the “Population Apoptotic (%)” value [4] was 66%. For the same molecule, the “Population Fragmented Nuclei (%)” value [4] was 5%, the “Population Healthy Nuclei (%)” value [4] was 72% and the “Population Hoechst High Intensity Objects (%)” value [4] was 10%. For the same molecule, the “Population Mitochondria Different-Phenotype (%)” value [4] was 90%, the “Population Mitotic Cells (%)” value [4] was 33% and the “Population Normal (%)” value [4] was 89%. The “Population Pyknosed Nuclei (%)” value [4] was 21%, the “Population Tubulin-Different-Phenotype (%)” value [4] was 70% and the “Total Cell Count” value [4] was 303. The “Population Apoptotic (%)” value [5] was 32%, the “Population Fragmented Nuclei (%)” value [5] was 10% and the “Population Healthy Nuclei (%)” value [5] was 76%. For the same molecule, the “Population Hoechst High Intensity Objects (%)” value [5] was 5%, the “Population Membrane Permeable-Phenotype (%)” value [5] was 0% and the “Population Mitochondria Different-Phenotype (%)” value [5] was 29%. The “Population Mitotic Cells (%)” value [5] was 68%, the “Population Normal (%)” value [5] was 94% and the “Population Pyknosed Nuclei (%)” value [5] was 13%. The “Population Tubulin-Different-Phenotype (%)” value [5] was 19%, the “Total Cell Count” value [5] was 609 and the “Population Healthy Nuclei (%)” value [6] was 82%. For the same molecule, the “Population Hoechst High Intensity Objects (%)” value [6] was 6%, the “Population Mitochondria Different-Phenotype (%)” value [6] was 43% and the “Population Mitotic Cells (%)” value [6] was 67%. The “Population Normal (%)” value [6] was 93%, the “Population Pyknosed Nuclei (%)” value [6] was 6% and the “Population Tubulin-Different-Phenotype (%)” value [6] was 11%. The “Total Cell Count” value [6] was 479, the “Population Apoptotic (%)” value [7] was 41% and the “Population Fragmented Nuclei (%)” value [7] was 8%. The “Population Healthy Nuclei (%)” value [7] was 68%, the “Population Hoechst High Intensity Objects (%)” value [7] was 4% and the “Population Membrane Permeable-Phenotype (%)” value [7] was 0%. For the same molecule, the “Population Mitochondria Different-Phenotype (%)” value [7] was 64%, the “Population Mitotic Cells (%)” value [7] was 58% and the “Population Normal (%)” value [7] was 95%. For the same molecule, the “Population Pyknosed Nuclei (%)” value [7] was 23%, the “Population Tubulin-Different-Phenotype (%)” value [7] was 46% and the “Total Cell Count” value [7] was 468. For the same molecule, the “Population Apoptotic (%)” value [8] was 49%, the “Population Fragmented Nuclei (%)” value [8] was 3% and the “Population Healthy Nuclei (%)” value [8] was 76%. The “Population Hoechst High Intensity Objects (%)” value [8] was 6%, the “Population Membrane Permeable-Phenotype (%)” value [8] was 1% and the “Population Mitochondria Different-Phenotype (%)” value [8] was 76%. For the same molecule, the “Population Mitotic Cells (%)” value [8] was 50%, the “Population Normal (%)” value [8] was 93% and the “Population Pyknosed Nuclei (%)” value [8] was 19%. For the same molecule, the “Population Tubulin-Different-Phenotype (%)” value [8] was 47%, the “Total Cell Count” value [8] was 378 and the “Population Apoptotic (%)” value [9] was 18%. The “Population Fragmented Nuclei (%)” value [9] was 11%, the “Population Healthy Nuclei (%)” value [9] was 80% and the “Population Hoechst High Intensity Objects (%)” value [9] was 3%. The “Population Membrane Permeable-Phenotype (%)” value [9] was 1%, the “Population Mitochondria Different-Phenotype (%)” value [9] was 16% and the “Population Mitotic Cells (%)” value [9] was 81%. The “Population Normal (%)” value [9] was 96%, the “Population Pyknosed Nuclei (%)” value [9] was 7% and the “Population Tubulin-Different-Phenotype (%)” value [9] was 10%. The “Total Cell Count” value [9] was 1012, the “Population Apoptotic (%)” value [10] was 30% and the “Population Fragmented Nuclei (%)” value [10] was 14%. The “Population Healthy Nuclei (%)” value [10] was 79%, the “Population Hoechst High Intensity Objects (%)” value [10] was 4% and the “Population Membrane Permeable-Phenotype (%)” value [10] was 0%. The “Population Mitochondria Different-Phenotype (%)” value [10] was 21%, the “Population Mitotic Cells (%)” value [10] was 69% and the “Population Normal (%)” value [10] was 95%. For the same molecule, the “Population Pyknosed Nuclei (%)” value [10] was 5%, the “Population Tubulin-Different-Phenotype (%)” value [10] was 12% and the “Total Cell Count” value [10] was 685. For the same molecule, the “Population Apoptotic (%)” value [11] was 31%, the “Population Fragmented Nuclei (%)” value [11] was 9% and the “Population Healthy Nuclei (%)” value [11] was 73%. The “Population Hoechst High Intensity Objects (%)” value [11] was 3%, the “Population Membrane Permeable-Phenotype (%)” value [11] was 0% and the “Population Mitochondria Different-Phenotype (%)” value [11] was 47%. The “Population Mitotic Cells (%)” value [11] was 68%, the “Population Normal (%)” value [11] was 96% and the “Population Pyknosed Nuclei (%)” value [11] was 16%. For the same molecule, the “Population Tubulin-Different-Phenotype (%)” value [11] was 19%, the “Total Cell Count” value [11] was 641 and the “Population Apoptotic (%)” value [12] was 55%. The “Population Fragmented Nuclei (%)” value [12] was 8%, the “Population Healthy Nuclei (%)” value [12] was 76% and the “Population Hoechst High Intensity Objects (%)” value [12] was 5%. The “Population Mitochondria Different-Phenotype (%)” value [12] was 66%, the “Population Mitotic Cells (%)” value [12] was 44% and the “Population Normal (%)” value [12] was 94%. For the same molecule, the “Population Pyknosed Nuclei (%)” value [12] was 15%, the “Population Tubulin-Different-Phenotype (%)” value [12] was 28% and the “Total Cell Count” value [12] was 525.
